Values belong to the compound of their own block, whether it stands above or below them. Calls of active or inactive are those of the source. The rule behind the calls is not given here.
Columns and labels:
[1] = target: T1, Proteasome Macropain subunit MB1 (Homo sapiens) (UniProt P28074); assay: (§1) Inhibition of catalytic activity of constitutive proteasome 20s subunit beta5 in human RPMI8226 cells incubated for 1 hr by BODIPY(TMR)-NC-005-VS probe based competitive activity based protein profiling assay; assay type: cell-based
T1 sequence (whole entry): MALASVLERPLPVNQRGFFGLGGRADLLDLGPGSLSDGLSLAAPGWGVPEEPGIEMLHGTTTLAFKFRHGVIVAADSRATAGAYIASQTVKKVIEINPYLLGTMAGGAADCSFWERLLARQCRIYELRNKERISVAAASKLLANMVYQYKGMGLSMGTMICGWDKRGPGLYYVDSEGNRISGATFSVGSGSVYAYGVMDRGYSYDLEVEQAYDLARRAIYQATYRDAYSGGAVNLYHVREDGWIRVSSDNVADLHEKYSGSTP
How it was run: (§2)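 Live RPMI-8226 cells ((5-8)x10⁵ cells/mL; RPMI-1640, 10% FCS, GlutaMAX, pen/strep, 5% CO₂) exposed to inhibitor 1 h at 37 °C. Cells washed with PBS and lysed in digitonin/ATP buffer on ice 1 h. Lysates then labelled 1 h with the ABP cocktail and run on SDS-PAGE. In-gel fluorescence bands were normalized to mock and corrected for loading by Coomassie. IC50 from mean of three independent experiments.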

[2] = target: T2, Proteasome component C5 (Homo sapiens) (UniProt P20618); assay: Inhibition of catalytic activity of constitutive proteasome 20s subunit beta1 in human RPMI8226 cells incubated for 1 hr by Cy5-NC-001 probe based competitive activity based protein profiling assay; assay type: cell-based; how it was run: as §2
T2 sequence (whole entry): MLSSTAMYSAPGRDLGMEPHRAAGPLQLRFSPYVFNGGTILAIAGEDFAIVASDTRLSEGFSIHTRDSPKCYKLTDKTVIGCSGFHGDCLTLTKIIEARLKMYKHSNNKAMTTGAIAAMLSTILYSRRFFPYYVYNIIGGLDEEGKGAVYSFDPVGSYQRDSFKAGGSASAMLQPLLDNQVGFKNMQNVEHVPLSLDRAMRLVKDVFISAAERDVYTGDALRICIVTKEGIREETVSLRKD

[3] = target: Proteasome subunit beta type-8 (β5i, LMP7) (Homo sapiens) (UniProt P28062); assay: Inhibition of catalytic activity of immunoproteasome 20s subunit beta5 in human RPMI8226 cells incubated for 1 hr by BODIPY(TMR)-NC-005-VS probe based competitive activity based protein profiling assay
[4] = target: Proteasome Macropain subunit (Homo sapiens) (UniProt P49721); assay: Inhibition of catalytic activity of constitutive proteasome 20s subunit beta2 in human RPMI8226 cells incubated for 1 hr by BODIPY(FL)-LU-112 probe based competitive activity based protein profiling assay; assay type: cell-based; how it was run: as §2
[5] = target: T3, Proteasome Macropain subunit MB1 (Homo sapiens, UniProt P28074); assay: (§3) Inhibition of catalytic activity of constitutive proteasome 20s subunit beta5 in human Raji cells incubated for 1 hr by BODIPY(TMR)-NC-005-VS probe based competitive activity based protein profiling assay; assay type: cell-based
T3 sequence (P28074 whole entry): T1 sequence (whole entry)

[6] = target: Proteasome subunit beta type-9 (β1i, LMP2) (Homo sapiens) (UniProt P28065); assay: Inhibition of catalytic activity of immunoproteasome 20s subunit beta1 in human RPMI8226 cells incubated for 1 hr by Cy5-NC-001 probe based competitive activity based protein profiling assay
[7] = target: T1, Proteasome Macropain subunit MB1 (Homo sapiens); assay: Inhibition of catalytic activity of immunoproteasome 20s subunit beta5/constitutive 20s subunit beta5 in human AMO1 cells assessed as accumulation of ubiquitinated-GFP at 3 uM after 1 hr by FACS analysis; assay type: cell-based
How it was run: (§4)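 AMO-1 myeloma clone stably expressing Ub-G76V-GFP (G418-selected). 5x10⁵ cells pulsed 1 h at 37 °C with inhibitor, washed with PBS, then chased 12 h in inhibitor-free medium (37 °C, 5% CO₂). GFP median fluorescence intensity read by flow cytometry in FITC channel.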

[8] = target: T3, Proteasome Macropain subunit MB1; assay: as §1; assay type: cell-based; how it was run: as §2
[9] = target: T1, Proteasome Macropain subunit MB1 (Homo sapiens); assay: Inhibition of catalytic activity of immunoproteasome 20s subunit beta5/constitutive 20s subunit beta5 in human AMO1 cells assessed as accumulation of ubiquitinated-GFP at 100 uM after 1 hr by FACS analysis; assay type: cell-based; how it was run: as §4
Homo sapiens = species on record: Homo sapiens; assay: Selectivity ratio of IC50 for immunoproteasome 20s subunit beta5 in human Raji cells to IC50 for constitutive proteasome 20s subunit beta5 in human Raji cells; assay type: cell-based
How it was run: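 Initial screen in Raji cell extracts. Inhibitor at 0.01, 0.1, 1.0 and 10.0 µM final for 1 h at 37 °C, then ABP cocktail 1 h. In-gel fluorescence of β5c/β5i bands normalized to mock-treated extract, giving residual activity. Run once. IC50s from this screen feed the β5i/β5c ratio.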

[10] = target: Proteasome Macropain subunit (Homo sapiens) (UniProt P49721); assay: Inhibition of catalytic activity of constitutive proteasome 20s subunit beta2 in human Raji cells incubated for 1 hr by BODIPY(FL)-LU-112 probe based competitive activity based protein profiling assay; assay type: cell-based
[11] = target: T2, Proteasome component C5 (Homo sapiens); assay: Inhibition of catalytic activity of constitutive proteasome 20s subunit beta1 in human Raji cells incubated for 1 hr by Cy5-NC-001 probe based competitive activity based protein profiling assay; assay type: cell-based
[12] = target: Proteasome subunit beta type-9 (β1i, LMP2) (Homo sapiens) (UniProt P28065); assay: Inhibition of catalytic activity of immunoproteasome 20s subunit beta1 in human Raji cells incubated for 1 hr by Cy5-NC-001 probe based competitive activity based protein profiling assay
[13] = target: T1, Proteasome Macropain subunit MB1 (Homo sapiens); assay: as §3; assay type: cell-based
[14] = target: Proteasome subunit beta type-8 (β5i, LMP7) (Homo sapiens) (UniProt P28062); assay: Inhibition of catalytic activity of immunoproteasome 20s subunit beta5 in human Raji cells incubated for 1 hr by BODIPY(TMR)-NC-005-VS probe based competitive activity based protein profiling assay

inhibition [1]: inactive
inhibition [2]: inactive
inhibition [3]: inactive
inhibition [4]: inactive
IC50 [5]: 4.9 nM
inhibition [6]: inactive
SMILES: C[C@H](NC(=O)[C@H](Cc1ccccc1)NC(=O)[C@H](C[C@H]1CC[C@H](C2CCCCC2)CC1)NC(=O)[C@H](Cc1ccccc1)N=[N+]=[N-])C(=O)[C@@]1(C)CO1

inhibition [7]: Active
SMILES: COc1ccc(C[C@H](NC(=O)Cc2ccc3ccccc3c2)C(=O)N[C@@H](Cc2ccccc2)C(=O)N[C@@H](CC(C)C)C(=O)[C@@]2(C)CO2)cc1

IC50 [8]: 274 nM
inhibition [9]: Active
IC50 [5]: 28 nM
SMILES: CC(C)C[C@H](NC(=O)CN1CCOCC1)C(=O)N[C@@H](C[C@H]1CC[C@H](C2CCCCC2)CC1)C(=O)N[C@@H](Cc1ccccc1)C(=O)N[C@@H](C)C(=O)[C@@]1(C)CO1
Ratio IC50 (Homo sapiens): 814

pIC50(app) [10]: 7.34
pIC50(app) [11]: < 4
pIC50(app) [12]: < 4
IC50 [5]: 2 nM
pIC50(app) [13]: 8.7
pIC50(app) [14]: 7.96
SMILES: CC(C)C[C@H](NC(=O)[C@H](Cc1ccccc1)NC(=O)[C@H](CC1CCC(C)CC1)NC(=O)[C@H](Cc1ccccc1)N=[N+]=[N-])C(=O)[C@@]1(C)CO1 (some centres not stated)
